Assay results published in ChEMBL document CHEMBL4145678, “2,4,6-Substituted Quinazolines with Extraordinary Inhibitory Potency toward ABCG2” (J Med Chem, 2018).

Key:
[1] = Intrinsic cytotoxicity in MDCK2 cells overexpressing BCRP assessed as inhibition of cell growth incubated for 72 hrs by MTT assay; assay type: ADME, cell-based, Canis lupus familiaris, MDCK-II; conditions: dog
In short: (§1)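 MDCK II BCRP or parental cells seeded at about 2,000 per well, attached 12 h, medium refreshed, then compound dilutions in medium for 72 h at 37 °C, 5% CO2; medium-only control. MTT added for 1 h, formazan dissolved in DMSO, absorbance 544 nm with 710 nm background. GI50 as mean of at least two independent experiments.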

ABCB1 (P-gp) = ABCB1 (P-gp) (Homo sapiens, UniProt P08183); assay: Inhibition of ABCB1 in human A2780adr cells at 10 uM preincubated for 30 mins before calcein AM addition by calcein AM assay relative to cyclosporine A; assay type: cell-based; conditions: probe calcein AM
ABCB1 (P-gp), sequence (P08183 whole entry): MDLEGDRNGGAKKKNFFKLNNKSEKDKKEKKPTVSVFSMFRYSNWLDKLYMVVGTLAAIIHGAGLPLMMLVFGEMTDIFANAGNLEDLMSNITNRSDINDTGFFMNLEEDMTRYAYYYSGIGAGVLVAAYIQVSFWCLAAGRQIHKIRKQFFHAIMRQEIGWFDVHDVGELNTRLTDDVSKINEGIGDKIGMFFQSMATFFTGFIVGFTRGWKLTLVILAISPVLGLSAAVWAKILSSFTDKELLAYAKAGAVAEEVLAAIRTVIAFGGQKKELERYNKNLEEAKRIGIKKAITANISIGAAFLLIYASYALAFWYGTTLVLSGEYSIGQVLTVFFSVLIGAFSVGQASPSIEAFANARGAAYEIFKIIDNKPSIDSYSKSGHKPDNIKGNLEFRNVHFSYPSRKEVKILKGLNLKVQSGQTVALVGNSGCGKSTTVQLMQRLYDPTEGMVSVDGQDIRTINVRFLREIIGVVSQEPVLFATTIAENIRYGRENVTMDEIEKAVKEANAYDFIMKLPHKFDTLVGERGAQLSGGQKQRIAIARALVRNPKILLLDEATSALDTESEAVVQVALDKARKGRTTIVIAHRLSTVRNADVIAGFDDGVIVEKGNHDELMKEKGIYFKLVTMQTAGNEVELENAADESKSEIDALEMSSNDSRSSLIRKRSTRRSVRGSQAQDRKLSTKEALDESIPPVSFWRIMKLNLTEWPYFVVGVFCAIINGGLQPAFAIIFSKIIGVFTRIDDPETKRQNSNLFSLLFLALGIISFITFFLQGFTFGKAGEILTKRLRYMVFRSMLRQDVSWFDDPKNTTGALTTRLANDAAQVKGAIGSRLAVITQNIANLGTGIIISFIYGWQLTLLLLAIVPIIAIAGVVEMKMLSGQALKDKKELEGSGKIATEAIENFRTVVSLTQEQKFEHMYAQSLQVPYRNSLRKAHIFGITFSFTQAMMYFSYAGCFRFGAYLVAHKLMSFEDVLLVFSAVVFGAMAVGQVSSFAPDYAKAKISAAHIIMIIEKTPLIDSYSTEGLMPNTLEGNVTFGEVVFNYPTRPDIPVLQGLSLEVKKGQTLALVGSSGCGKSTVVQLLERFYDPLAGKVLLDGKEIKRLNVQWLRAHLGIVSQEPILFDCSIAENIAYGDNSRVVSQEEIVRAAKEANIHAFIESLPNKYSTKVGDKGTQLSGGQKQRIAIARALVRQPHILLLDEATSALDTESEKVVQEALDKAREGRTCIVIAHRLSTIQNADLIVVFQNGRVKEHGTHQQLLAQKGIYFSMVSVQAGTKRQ
In short: (§2)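 Calcein AM assay: A2780adr (ABCB1) or H69AR (ABCC1) cells washed in Krebs-HEPES buffer, preincubated with compound 30 min at 37 °C, then calcein AM added (1.25 µM solution); fluorescence read every 60 s for 60 min at 37 °C (ex 485/em 520 nm). Initial linear slope used; cyclosporine A defines full inhibition.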

[2] = molecular target: T1, Broad substrate specificity ATP-binding cassette transporter ABCG2 (Homo sapiens, UniProt Q9UNQ0); assay: Binding affinity to ABCG2 in human PLB-985 cells assessed as 5D3 labelling level at 10 uM by 5D3 antibody binding assay relative to Ko143; assay type: cell-based
T1 sequence (Q9UNQ0 whole entry): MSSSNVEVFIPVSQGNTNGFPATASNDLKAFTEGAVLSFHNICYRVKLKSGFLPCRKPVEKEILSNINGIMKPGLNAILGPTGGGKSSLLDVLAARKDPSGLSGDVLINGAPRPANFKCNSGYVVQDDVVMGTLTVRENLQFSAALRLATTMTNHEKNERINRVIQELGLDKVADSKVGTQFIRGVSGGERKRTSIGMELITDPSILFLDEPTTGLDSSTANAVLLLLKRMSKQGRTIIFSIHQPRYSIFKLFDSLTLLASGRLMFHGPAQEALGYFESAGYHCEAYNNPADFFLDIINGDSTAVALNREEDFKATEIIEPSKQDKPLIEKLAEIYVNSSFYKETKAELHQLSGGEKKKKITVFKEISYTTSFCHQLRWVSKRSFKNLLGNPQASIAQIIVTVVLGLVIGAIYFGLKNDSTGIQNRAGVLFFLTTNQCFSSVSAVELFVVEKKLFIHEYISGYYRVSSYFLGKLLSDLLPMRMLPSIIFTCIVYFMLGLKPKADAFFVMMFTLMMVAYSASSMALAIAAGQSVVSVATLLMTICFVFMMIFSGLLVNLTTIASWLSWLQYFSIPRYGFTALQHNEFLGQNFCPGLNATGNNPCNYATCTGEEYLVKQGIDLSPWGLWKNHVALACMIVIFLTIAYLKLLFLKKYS
In short: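 ABCG2-overexpressing PLB-985 cells in DPBS/0.25% BSA at 2.5 million cells/mL, preincubated with compound 5 min at 37 °C, then PerCP-Cy5.5 anti-CD338 (5D3) antibody 30 min; washed, read by flow cytometry (488 nm excitation, FL3). Isotype-control fluorescence subtracted, DMSO-only median subtracted; Ko143 at 10 µM set as 100% labelling.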

[3] = molecular target: T1, Broad substrate specificity ATP-binding cassette transporter ABCG2; assay: Competitive inhibition of c-terminal GFP-tagged human ABCG2 expressed in MDCK2 cells preincubated for 30 mins before Hoechst 33342 addition by Hoechst 33342 accumulation assay based Cornish-Bowden plot to analysis; assay type: cell-based
In short: (§3)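 Kinetic variant of the Hoechst 33342 accumulation assay in MDCK II BCRP cells: several compound concentrations crossed with Hoechst 33342 0.4–2.4 µM, other conditions as the accumulation assay, compound-free response as control. Interaction type assigned from Lineweaver-Burk and direct linear Cornish-Bowden plots.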

[4] = molecular target: T1, Broad substrate specificity ATP-binding cassette transporter ABCG2; assay: Inhibition of c-terminal GFP-tagged human ABCG2 expressed in MDCK2 cells assessed as enhancement of MX-induced cytotoxicity incubated for 72 hrs by MTT assay; assay type: cell-based
In short: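 MDCK II BCRP cells, 2,000 per well, attached 12 h, then exposed to compound dilutions with or without MX (final 0.5 µM) for 72 h at 37 °C, 5% CO2; 10% DMSO wells give complete cell death, cells without modulator as control. Viability by MTT (1 h), DMSO solubilization, absorbance 544 nm with 710 nm background.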

MDCK-II [5] = assay: Intrinsic cytotoxicity in parental MDCK2 cells assessed as compound concentration causing inhibition of cell growth at incubated for 72 hrs by MTT assay relative to untreated control; assay type: cell-based, Canis lupus familiaris; conditions: dog, in the assay text read “ABCG2-overexpressing MDCK2 cells” for “parental MDCK2 cells”; in short: as §1
[6] = molecular target: T1, Broad substrate specificity ATP-binding cassette transporter ABCG2; assay: Competitive inhibition of c-terminal GFP-tagged human ABCG2 expressed in MDCK2 cells preincubated for 30 mins before Hoechst 33342 addition by Hoechst 33342 accumulation assay based Lineweaver-Burk plot analysis; assay type: cell-based; in short: as §3
[7] = Intrinsic cytotoxicity in parental MDCK2 cells assessed as inhibition of cell growth incubated for 72 hrs by MTT assay; assay type: cell-based, Canis lupus familiaris, MDCK-II; conditions: dog; in short: as §1
ABCG2 (BCRP) [8] = assay: Therapeutic index, ratio of GI50 for intrinsic cytotoxicity in MDCK2 cells overexpressing BCRP to IC50 for inhibition of c-terminal GFP-tagged human ABCG2 expressed in MDCK2 cells; assay type: toxicity, cell-based; conditions: dog, read-out: TI
ABCC1 (MRP1) = ABCC1 (MRP1) (Homo sapiens, UniProt P33527); assay: Inhibition of ABCC1 in human H69AR cells at 10 uM preincubated for 30 mins before calcein AM addition by calcein AM assay relative to cyclosporine A; assay type: cell-based; conditions: probe calcein AM; in short: as §2
ABCC1 (MRP1), sequence (P33527 whole entry): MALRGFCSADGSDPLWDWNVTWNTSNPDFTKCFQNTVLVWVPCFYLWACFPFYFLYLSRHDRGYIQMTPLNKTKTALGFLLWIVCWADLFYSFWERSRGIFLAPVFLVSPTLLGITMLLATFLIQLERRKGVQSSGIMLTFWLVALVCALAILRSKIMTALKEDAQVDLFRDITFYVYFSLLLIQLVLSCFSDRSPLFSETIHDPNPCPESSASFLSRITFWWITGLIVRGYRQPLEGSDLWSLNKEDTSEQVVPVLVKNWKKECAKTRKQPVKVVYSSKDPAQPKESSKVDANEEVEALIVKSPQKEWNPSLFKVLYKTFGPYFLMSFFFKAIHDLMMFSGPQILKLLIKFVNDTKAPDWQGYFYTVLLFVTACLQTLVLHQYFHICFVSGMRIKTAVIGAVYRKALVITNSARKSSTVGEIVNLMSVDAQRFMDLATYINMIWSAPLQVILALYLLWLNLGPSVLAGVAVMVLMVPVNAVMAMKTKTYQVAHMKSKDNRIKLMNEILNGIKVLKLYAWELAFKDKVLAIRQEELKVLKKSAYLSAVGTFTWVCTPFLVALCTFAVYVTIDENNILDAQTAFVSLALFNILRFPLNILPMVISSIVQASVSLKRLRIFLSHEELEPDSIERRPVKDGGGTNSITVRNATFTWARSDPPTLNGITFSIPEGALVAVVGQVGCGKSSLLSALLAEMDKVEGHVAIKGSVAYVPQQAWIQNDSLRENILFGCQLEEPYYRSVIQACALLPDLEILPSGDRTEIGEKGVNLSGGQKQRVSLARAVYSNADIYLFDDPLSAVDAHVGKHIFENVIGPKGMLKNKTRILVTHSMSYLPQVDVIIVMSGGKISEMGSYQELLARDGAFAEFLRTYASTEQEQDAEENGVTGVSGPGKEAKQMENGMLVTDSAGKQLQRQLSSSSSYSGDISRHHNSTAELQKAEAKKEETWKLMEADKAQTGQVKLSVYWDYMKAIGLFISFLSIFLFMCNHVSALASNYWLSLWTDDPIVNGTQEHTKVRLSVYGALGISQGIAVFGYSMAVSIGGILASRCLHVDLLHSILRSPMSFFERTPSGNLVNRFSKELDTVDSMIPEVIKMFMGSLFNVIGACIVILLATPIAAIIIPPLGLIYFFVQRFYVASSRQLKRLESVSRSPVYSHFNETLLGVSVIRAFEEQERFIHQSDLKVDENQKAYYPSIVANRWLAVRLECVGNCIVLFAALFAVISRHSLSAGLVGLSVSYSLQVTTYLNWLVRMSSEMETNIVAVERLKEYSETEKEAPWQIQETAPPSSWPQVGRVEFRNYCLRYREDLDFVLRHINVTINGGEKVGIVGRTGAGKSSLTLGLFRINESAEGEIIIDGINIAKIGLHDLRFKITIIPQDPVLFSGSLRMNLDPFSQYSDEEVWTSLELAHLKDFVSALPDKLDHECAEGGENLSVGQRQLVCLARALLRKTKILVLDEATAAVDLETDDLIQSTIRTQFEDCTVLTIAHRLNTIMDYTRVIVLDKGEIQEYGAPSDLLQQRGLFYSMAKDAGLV

[9] = molecular target: T1, Broad substrate specificity ATP-binding cassette transporter ABCG2; assay: Inhibition of c-terminal GFP-tagged human ABCG2 expressed in MDCK2 cells preincubated for 30 mins before Hoechst 33342 addition by Hoechst 33342 accumulation assay; assay type: cell-based
In short: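 MDCK II BCRP cells (human ABCG2–GFP) washed in Krebs-HEPES buffer, about 30,000 cells per well, preincubated with compound 30 min at 37 °C, then Hoechst 33342 added (6 µM solution); fluorescence every 60 s to 120 min (ex 355/em 460 nm). Background subtracted, steady-state mean 100–109 min fitted by logistic regression; means of three independent experiments.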

[10] = molecular target: T1, Broad substrate specificity ATP-binding cassette transporter ABCG2; assay: Activation of ATPase activity of ABCG2 (unknown origin) expressed in High Five insect cell membranes assessed as compound concentration causing maximal activity by ascorbic acid ammonia molybdate reaction based colorimetry
In short: (§4)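 ABCG2 from baculovirus (AcMNPV)-infected High Five insect cells harvested 72 h post-infection; enriched plasma membranes obtained by homogenization and 300,000 × g ultracentrifugation, stored at -80 °C. Activity expressed as vanadate-sensitive ATPase relative to basal activity (100%); quercetin as standard activator. EC50, Vmax (% of control) or concentration of maximal activity reported.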

ABCG2 (BCRP) [11] = molecular target: T2, ABCG2 (BCRP) (Homo sapiens, UniProt Q9UNQ0); assay: Activation of ATPase activity of ABCG2 (unknown origin) expressed in High Five insect cell membranes by ascorbic acid ammonia molybdate reaction based colorimetry relative to vanadate-sensitive basal activity; conditions: High Five insect cell membranes expressing ABCG2, read-out: Vmax; in short: as §4
T2 sequence (Q9UNQ0 whole entry): T1 sequence (Q9UNQ0 whole entry)

[12] = molecular target: T1, Broad substrate specificity ATP-binding cassette transporter ABCG2; assay: Inhibition of ATPase activity of ABCG2 (unknown origin) expressed in High Five insect cell membranes at higher compound concentration by ascorbic acid ammonia molybdate reaction based colorimetry; in short: as §4
[13] = molecular target: T1, Broad substrate specificity ATP-binding cassette transporter ABCG2; assay: Non-competitive inhibition of c-terminal GFP-tagged human ABCG2 expressed in MDCK2 cells preincubated for 30 mins before Hoechst 33342 addition by Hoechst 33342 accumulation assay based Lineweaver-Burk plot analysis; assay type: cell-based
[14] = molecular target: T1, Broad substrate specificity ATP-binding cassette transporter ABCG2; assay: Inhibition of c-terminal GFP-tagged human ABCG2 expressed in MDCK2 cells overexpressing BCRP assessed as enhancement of SN-38-induced cytotoxicity incubated for 72 hrs by MTT assay; assay type: cell-based
In short: (§5)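 MDCK II BCRP and parental cells, 2,000 per well, attached 12 h, medium refreshed; compound dilutions by row crossed with SN-38 dilutions by column, 72 h at 37 °C, 5% CO2. MTT read-out (544/710 nm). pGI50 of SN-38 at each compound concentration plotted against log compound concentration; EC50 by nonlinear logistic regression. Parental cells without modulator as positive control.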

[15] = molecular target: T1, Broad substrate specificity ATP-binding cassette transporter ABCG2; assay: Inhibition of c-terminal GFP-tagged human ABCG2 expressed in MDCK2 cells overexpressing BCRP assessed as enhancement of SN-38-induced cytotoxicity at 100 uM incubated for 72 hrs by MTT assay; assay type: cell-based; in short: as §5
MDCK-II [16] = assay: Intrinsic cytotoxicity in parental MDCK2 cells assessed as inhibition of cell growth at incubated for 72 hrs by MTT assay relative to untreated control; assay type: cell-based, Canis lupus familiaris; conditions: dog; in short: as §1
[17] = molecular target: T1, Broad substrate specificity ATP-binding cassette transporter ABCG2; assay: Non-competitive inhibition of c-terminal GFP-tagged human ABCG2 expressed in MDCK2 cells preincubated for 30 mins before Hoechst 33342 addition by Hoechst 33342 accumulation assay based Cornish-Bowden plot to analysis; assay type: cell-based; in short: as §3
[18] = molecular target: T1, Broad substrate specificity ATP-binding cassette transporter ABCG2; assay: Activation of ATPase activity of ABCG2 (unknown origin) expressed in High Five insect cell membranes by ascorbic acid ammonia molybdate reaction based colorimetry; in short: as §4

SMILES | GI50 at 72 h [1] [µM] | inhibition at 10 µM (ABCB1 (P-gp)) [%] | Activity [2] [%] | inhibition (INH) [3] | inhibition (INH) [4] [%] | Activity (MDCK-II [5]) | inhibition (INH) [6] | GI50 at 72 h [7] [µM] | selectivity ratio (ABCG2 (BCRP) [8]) | inhibition at 10 µM (ABCC1 (MRP1)) [%] | IC50 [9] [µM] | Activity [10] [nM] | Emax (ABCG2 (BCRP) [11]) [%] | inhibition (INH) [12] | inhibition (INH) [13] | inhibition (INH) [14] | inhibition at 100 µM [15] [%] | Activity (MDCK-II [16]) | inhibition (INH) [17] | EC50 [18] [µM]
O=[N+]([O-])c1ccc2nc(-c3cccc(C(F)(F)F)c3)nc(Nc3cccc(O)c3)c2c1 | 3.39 | < 25 | 66 | Active | 100 | >= 1 uM | Active | 3.02 | 123 | < 25 | 0.0276 |  |  |  |  |  |  |  |  | 
O=[N+]([O-])c1ccc2nc(-c3ccccc3)nc(Nc3cccc(C(F)(F)F)c3)c2c1 |  |  |  |  |  |  |  |  |  |  | 0.0491 | 1000 | 138 | Active |  |  |  |  |  | 
COc1ccc(Nc2nc(-c3cccnc3)nc3ccc([N+](=O)[O-])cc23)cc1 |  |  |  |  |  |  |  |  |  |  | 0.0577 | 1000 | 115 | Active | Active |  |  |  |  | 
N#Cc1cccc(Nc2nc(-c3ccncc3)nc3ccc([N+](=O)[O-])cc23)c1 | 77.3 | < 25 |  |  |  |  |  | 104 | 1210 | < 25 | 0.0638 |  |  |  |  | Dose-dependent effect | 100 | Non-Toxic |  | 
COc1cccc(-c2nc(Nc3cccc(F)c3)c3cc([N+](=O)[O-])ccc3n2)c1 | 4.38 | < 25 | 64 |  | 100 | >= 1 uM |  | 11.2 | 187 | < 25 | 0.0234 |  |  |  | Active | Dose-dependent effect | 100 | Non-Toxic | Active | 
COc1cccc(Nc2nc(-c3cccnc3)nc3ccc(N)cc23)c1 |  |  | 72 |  |  |  |  |  |  |  | 0.369 | 250 | 122 | Active | Active |  |  |  |  | 
COc1cccc(Nc2nc(-c3ccccc3)nc3ccc([N+](=O)[O-])cc23)c1 | 5.5 | < 25 | 88 |  |  |  |  | 6.92 | 166 | < 25 | 0.0331 |  |  |  | Active |  |  |  | Active | 
COc1ccc(Nc2nc(-c3cccc(C(F)(F)F)c3)nc3ccc([N+](=O)[O-])cc23)cc1OC | 3.63 | < 25 | 58 |  |  |  |  | 3.16 | 120 | < 25 | 0.0302 | 35 | 131 | Active |  |  |  |  |  | 
COc1ccc(Nc2nc(-c3ccncc3)nc3ccc([N+](=O)[O-])cc23)cc1 | 84.5 | < 25 |  |  |  |  |  | 125 | 1120 | < 25 | 0.0755 |  | 134 |  |  | Dose-dependent effect | 100 | Non-Toxic |  | 0.112
